Measured values published in ChEMBL document CHEMBL1914406, “Inhibitory effect of novel 5-O-acyl juglones on mammalian DNA polymerase activity, cancer cell growth and inflammatory response” (Bioorg Med Chem, 2011).
The source made the active and inactive calls. No cut-off for these calls is given here.

Tests used:
[1] = species: Bos taurus; assay: Inhibition of calf DNA polymerase alpha using poly(dA)/oligo(dT)18 (A/T = 2/1) and dTTP as the DNA template-primer and nucleotide substrate at 10 uM after 60 mins
In short: (§1)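 Compound in DMSO, sonicated 30 s. Premixed 0 °C, 10 min with enzyme (0.05 units) in 50 mM Tris-HCl pH 7.5, 1 mM DTT, 50% glycerol, 0.1 mM EDTA, then added to standard reaction mixture. Template-primers: poly(dA)/oligo(dT)18 (2/1) for pols, oligo(dT)18 for TdT, poly(rA)/oligo(dT)18 for HIV-1 RT, with [3H]dTTP. 60 min at 37 °C (Taq 74 °C). Activity relative to no-inhibitor control; mean ± SE of three experiments.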

[2] = target: T1, DNA polymerase lambda (Homo sapiens) (UniProt Q9UGP5); assay: Inhibition of recombinant His-tagged human DNA polymerase lambda using poly(dA)/oligo(dT)18 (A/T = 2/1) and dTTP as the DNA template-primer and nucleotide substrate at 10 uM after 60 mins; in short: as §1
T1 sequence (whole entry): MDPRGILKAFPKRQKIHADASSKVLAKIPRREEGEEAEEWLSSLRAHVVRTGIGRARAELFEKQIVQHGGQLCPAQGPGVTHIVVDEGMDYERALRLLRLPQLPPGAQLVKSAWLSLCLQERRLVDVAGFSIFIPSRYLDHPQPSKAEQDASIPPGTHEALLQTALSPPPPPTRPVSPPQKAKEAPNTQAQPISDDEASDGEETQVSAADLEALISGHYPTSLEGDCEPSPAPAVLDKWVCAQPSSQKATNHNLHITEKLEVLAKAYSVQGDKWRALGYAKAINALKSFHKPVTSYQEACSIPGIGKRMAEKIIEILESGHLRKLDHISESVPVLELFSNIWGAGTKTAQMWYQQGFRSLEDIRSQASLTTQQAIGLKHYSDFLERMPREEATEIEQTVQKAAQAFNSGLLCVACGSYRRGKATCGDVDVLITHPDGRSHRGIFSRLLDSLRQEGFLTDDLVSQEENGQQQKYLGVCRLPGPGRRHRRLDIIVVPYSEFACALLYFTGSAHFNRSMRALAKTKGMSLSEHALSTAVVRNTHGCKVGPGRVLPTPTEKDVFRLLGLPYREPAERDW

[3] = species: Homo sapiens; assay: Inhibition of histidine-tagged human DNA polymerase gamma using poly(dA)/oligo(dT)18 (A/T = 2/1) and dTTP as the DNA template-primer and nucleotide substrate at 10 uM after 60 mins; in short: as §1
[4] = target: T2, DNA polymerase kappa (Homo sapiens) (UniProt Q9UBT6); assay: Inhibition of C-terminal His6-tagged human DNA polymerase kappa (amino acids 1 to 560) using poly(dA)/oligo(dT)18 (A/T = 2/1) and dTTP as the DNA template-primer and nucleotide substrate at 10 uM after 60 mins
T2 sequence (whole entry): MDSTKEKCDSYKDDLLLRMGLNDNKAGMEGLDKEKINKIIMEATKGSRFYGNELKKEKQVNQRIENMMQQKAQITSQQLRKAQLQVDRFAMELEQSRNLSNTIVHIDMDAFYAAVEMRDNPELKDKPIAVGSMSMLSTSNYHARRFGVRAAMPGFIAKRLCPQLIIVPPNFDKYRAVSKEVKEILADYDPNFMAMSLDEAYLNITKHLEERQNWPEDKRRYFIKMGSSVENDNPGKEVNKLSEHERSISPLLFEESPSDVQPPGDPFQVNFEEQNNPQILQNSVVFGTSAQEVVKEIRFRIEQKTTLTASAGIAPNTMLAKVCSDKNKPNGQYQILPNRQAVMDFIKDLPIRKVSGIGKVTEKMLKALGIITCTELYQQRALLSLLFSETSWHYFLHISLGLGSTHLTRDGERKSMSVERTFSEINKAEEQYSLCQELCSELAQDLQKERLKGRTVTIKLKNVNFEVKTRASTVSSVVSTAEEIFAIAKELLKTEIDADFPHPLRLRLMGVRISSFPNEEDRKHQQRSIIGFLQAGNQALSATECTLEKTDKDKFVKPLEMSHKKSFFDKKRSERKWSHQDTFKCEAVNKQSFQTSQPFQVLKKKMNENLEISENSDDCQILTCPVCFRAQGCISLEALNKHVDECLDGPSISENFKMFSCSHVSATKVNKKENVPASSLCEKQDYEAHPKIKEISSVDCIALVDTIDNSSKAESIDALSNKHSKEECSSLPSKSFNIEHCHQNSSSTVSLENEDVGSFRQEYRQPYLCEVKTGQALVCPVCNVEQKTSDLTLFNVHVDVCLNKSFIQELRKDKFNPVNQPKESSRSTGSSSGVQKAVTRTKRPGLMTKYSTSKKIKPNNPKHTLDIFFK

[5] = tested on: Mus musculus; assay: Antiinflammatory activity in mouse assessed as inhibition of TPA-induced mouse ear edema at 500 ug/ear administered 30 mins before TPA challenge measured after 7 hrs relative to untreated control; type: functional, organism-based
In short: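 Compound (500 µg) applied to one mouse ear; 30 min later TPA (0.5 µg) applied to both ears. Edema scored after 7 h and expressed as percentage of edema. Mean ± SE, n = 6.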

[6] = target: T1, DNA polymerase lambda (Homo sapiens); assay: Inhibition of recombinant His-tagged human DNA polymerase lambda using bovine deoxyribonuclease 1-treated DNA and dNTP as the DNA template-primer and nucleotide substrate at 10 uM after 60 mins
[7] = target: T2, DNA polymerase kappa (Homo sapiens); assay: Inhibition of C-terminal His6-tagged human DNA polymerase kappa (amino acids 1 to 560) using bovine deoxyribonuclease 1-treated DNA and dNTP as the DNA template-primer and nucleotide substrate at 10 uM after 60 mins
[8] = species: Bos taurus; assay: Inhibition of calf DNA polymerase alpha using bovine deoxyribonuclease 1-treated DNA and dNTP as the DNA template-primer and nucleotide substrate at 10 uM after 60 mins
[9] = tested on: Nucleic Acid; assay: Binding affinity to DNA assessed as thermal transition of DNA relative to control; type: nucleic-acid assay
[10] = Cytotoxicity against mouse RAW264.7 cells; type: cell-based; conditions: read-out: LD50 (the source's name)
[11] = tested on: RAW264.7; assay: Cytotoxicity against mouse RAW264.7 cells at 5 uM; type: cell-based; conditions: raw264.7, 5 µM
[12] = species: Homo sapiens; assay: Inhibition of histidine-tagged human DNA polymerase gamma using bovine deoxyribonuclease 1-treated DNA and dNTP as the DNA template-primer and nucleotide substrate at 10 uM after 60 mins
[13] = tested on: HCT-116; assay: Cytotoxicity against human HCT116 cells at 100 uM by WST-1 assay; type: functional, cell-based
In short: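 HCT116 colon carcinoma cells (ATCC) grown in McCoy's 5A with 10% FBS, penicillin and streptomycin, 37 °C, 5% CO2. Plated at 1 × 10⁴ cells/well together with compound, which was diluted from a 10 mM DMSO stock into medium (final 0.5% DMSO). Incubated 24 h. Viability read by WST-1, expressed relative to untreated cells.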

[14] = tested on: RAW264.7; assay: Antiinflammatory activity in mouse RAW264.7 cells assessed as inhibition of LPS-induced TNFalpha secretion at 5 uM treated 30 mins before LPS challenge measured after 24 hrs by ELISA; type: functional, cell-based
In short: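 RAW264.7 cells in MEM with 4.5 g/L glucose, 10% FCS, 5 mM L-glutamine, at 37 °C in 5% CO2. Seeded at 5 × 10⁴ cells/well and grown 24 h. Compound (final 1 and 5 µM) given 30 min before 100 ng/mL LPS. After 24 h, TNF-α in the medium measured by ELISA, relative to the no-compound value (100%). Mean ± SE, n = 4.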

Compound	inhibition [1]	inhibition [2]	inhibition [3]	inhibition [4]	Activity [5]	inhibition [6]	inhibition [7]	inhibition [8]	Activity [9]	CC50 [10] [µM]	Activity [11]	inhibition [12]	Activity [13]	Activity [14]
CC/C=C\C/C=C\C/C=C\C/C=C\C/C=C\C/C=C\CCC(=O)Oc1cccc2c1C(=O)C=CC2=O	Active	Active	Active	Active	Active	Active	Active	Active	inactive	> 10	Non-toxic	Active	–	–
CC/C=C\C/C=C\C/C=C\C/C=C\C/C=C\CCCC(=O)Oc1cccc2c1C(=O)C=CC2=O	Active	Active	Active	Active	Active	Active	Active	Active	inactive	> 10	Non-toxic	Active	–	–
CCCCCCCCCCCCCCCCCC(=O)Oc1cccc2c1C(=O)C=CC2=O	Active	Active	Active	Active	Active	Active	Active	Active	inactive	> 10	Non-toxic	Active	–	–
CCCCC/C=C\C/C=C\CCCCCCCC(=O)Oc1cccc2c1C(=O)C=CC2=O	Active	Active	Active	Active	Active	Active	Active	Active	inactive	> 10	Non-toxic	Active	–	–
CC/C=C\C/C=C\C/C=C\CCCCCCCC(=O)Oc1cccc2c1C(=O)C=CC2=O	Active	Active	Active	Active	Active	Active	Active	Active	inactive	> 10	Non-toxic	Active	–	–
O=C1C=CC(=O)c2c(O)cccc21 [JUGLONE]	Active	Active	Active	Active	Active	Active	Active	Active	–	–	Non-toxic	Active	Active	Active
CCCCCC(=O)Oc1cccc2c1C(=O)C=CC2=O	Active	Active	Active	Active	Active	Active	Active	Active	inactive	> 10	Non-toxic	Active	–	–
CCC(=O)Oc1cccc2c1C(=O)C=CC2=O	Active	Active	Active	Active	Active	Active	Active	Active	inactive	> 10	Non-toxic	Active	–	–
